Data set [1] relates to Human immunodeficiency virus 1. In words: Antiviral activity against HIV1 infected in CEM cells after 72 hrs by GFP reporter gene assay. Type of data set: functional, organism-based. Particulars: for IC50: Human immunodeficiency virus 1, CCRF-CEM; for Activity: CCRF-CEM. In outline:
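CEM T cells carrying an HIV-1 LTR-driven GFP plasmid; 5 × 10^5 cells infected 2 h in 100 µl with supernatant of chronically HIV-infected H9 cells (20 ng/mL p24 equivalent) with compounds at 1000, 100, 10, 1 µM; medium then added, 72 h culture; inhibition scored by GFP expression; IC50 = concentration inhibiting 50% infection; zidovudine internal positive control.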
On the technique in general: A reporter such as luciferase makes a cellular process visible.

For data set [2], the system named is Human T-cell leukemia virus type I. The experiment in a line: Antiviral activity against HTLV1 infected in PBMC assessed as decrease in viral core protein p19 production. The data set is classed as functional, organism-based. In outline:
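PBMC co-cultivated with a chronically HTLV-1-infected cell line, with test compounds present; infection measured as production of viral core protein p19.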

The nature of data set [3]: Cytotoxicity against human MOLT3 cells by MTS assay. Type of data set: cell-based. Particulars: MOLT-3 cells. An outline of the steps: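 MOLT-3 cells (1 × 10^4) seeded with or without compounds at 1000 to 1 µM. Metabolic activity read colorimetrically as MTS formazan formation. CC50 is the concentration giving 50% inhibition of metabolic activity.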
Data set [4] has as its system Human immunodeficiency virus 1. In words: Ratio of AZT IC50 to compound IC50 for HIV1. Type of data set: functional.
A short description of data set [5]: Ratio of compound CC50 to AZT CC50 for human MOLT3 cells. Type of data set: cell-based. Particulars: MOLT-3 cells.
The nature of data set [6]: Selectivity index, ratio of CC50 for human MOLT3 cells to IC50 for HIV1. The data set is classed as functional, MOLT-3. An outline of the steps:
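SI = CC50/IC50. CC50 from MTS formazan colorimetric assay: 1 × 10^4 MOLT-3 cells with or without compounds at 1000 to 1 µM, concentration reducing metabolic activity 50%. IC50 from CEM-GFP HIV-1 infection (2 h exposure with compounds at 1000–1 µM, 72 h culture, GFP read-out).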

The record followed here is ChEMBL document CHEMBL2034829, “Truncated phosphonated C-1'-branched N,O-nucleosides: a new class of antiviral agents” (Bioorg Med Chem, 2012).

Structures are written as SMILES. Activity calls are given as the source filed them. The calls are words filed in the database; no cut-off is given here. Some results are limits rather than exact numbers.

For `CCOC(=O)[C@@]1(n2cc(C)c(=O)[nH]c2=O)C[C@H](P(=O)(OCC)OCC)N(C)O1` (racemic), in data set [1], the IC50 was > 1000 µM. Besides, in data set [2], the result was inactive. In data set [3], the CC50 is > 1000 µM.
`CCOC(=O)[C@@]1(n2cc(F)c(=O)[nH]c2=O)C[C@H](P(=O)(OCC)OCC)N(C)O1` (racemic): in data set [1], the IC50 turned out to be 220 µM. Besides, the “Ratio IC50” value in data set [4] was determined as 28. Also, the outcome in data set [2] was inactive. Moreover, in data set [5], the selectivity ratio was 83. The CC50 in data set [3] is > 1000 µM. In addition, in data set [6], the “Ratio CC50/IC50” value was found to be 4.5.
Consider `CCOC(=O)[C@@]1(n2ccc(=O)[nH]c2=O)C[C@H](P(=O)(OCC)OCC)N(C)O1` (racemic), for which, in data set [1], the IC50 was 132 µM. In addition, the “Ratio IC50” value in data set [4] turned out to be 28. For the same molecule, in data set [2], the result was inactive. Further, the selectivity ratio in data set [5] amounted to 83. Moreover, the CC50 in data set [3] is > 1000 µM. Moreover, the “Ratio CC50/IC50” value in data set [6] is 7.57.
As for `CCOC(=O)[C@@]1(n2ccc(NC(C)=O)nc2=O)C[C@H](P(=O)(OCC)OCC)N(C)O1` (racemic), the IC50 in data set [1] is > 1000 µM. Moreover, the outcome in data set [2] was inactive. Moreover, in data set [3], the CC50 is > 1000 µM.
Molecule `CCOC(=O)[C@@]1(n2ccc(N)nc2=O)C[C@H](P(=O)(OCC)OCC)N(C)O1` (racemic) registered an IC50 in data set [1] of 180 µM. The outcome in data set [2] was inactive. Also, the CC50 in data set [3] was > 1000 µM. In data set [6], the “Ratio CC50/IC50” value amounted to 7.02.
With `CCOC(=O)[C@]1(n2cc(C)c(=O)[nH]c2=O)C[C@H](P(=O)(OCC)OCC)N(C)O1` (racemic), the result in data set [1] and in data set [2] was inactive.
With `CCOC(=O)[C@]1(n2cc(F)c(=O)[nH]c2=O)C[C@H](P(=O)(OCC)OCC)N(C)O1` (racemic), the outcome in data set [1] and in data set [2] was inactive.
As for `CCOC(=O)[C@]1(n2ccc(NC(C)=O)nc2=O)C[C@H](P(=O)(OCC)OCC)N(C)O1` (racemic), the outcome in data set [1] and in data set [2] was inactive.
`CCOC(=O)[C@]1(n2ccc(=O)[nH]c2=O)C[C@H](P(=O)(OCC)OCC)N(C)O1` (relative stereo): the outcome in data set [1] and in data set [2] was inactive.
On to `Cc1cn([C@H]2C[C@H](N=[N+]=[N-])[C@@H](CO)O2)c(=O)[nH]c1=O` [ZIDOVUDINE], for which the IC50 in data set [1] worked out at 7.7 µM. Moreover, the CC50 in data set [3] is 12.1 µM. Moreover, the “Ratio CC50/IC50” value in data set [6] stood at 1.57.

A word on the IC50: it is the midpoint of a concentration-inhibition curve. Lower therefore signals greater potency in that assay. What is called CC50 is the concentration that lowers cell viability or growth by half. A low value points to harm at low concentration.
